# Experimental data collected from several papers.
# Protocols differ between the studies behind these lines.
# SMARCA2: SWI/SNF-related matrix-associated actin-dependent regulator of chromatin subfamily A member 2 (SMARCA2, Homo sapiens, UniProt P51531)
# BRAF V600E: Serine/threonine-protein kinase B-raf (BRAF, Homo sapiens, UniProt P15056, V600E)
# NEK5: Serine/threonine-protein kinase Nek5 (NEK5, Homo sapiens, UniProt Q6P3R8)
Structure (SMILES),target,assay,test system,setting,quantity,result
CCC(/C=C1\CCn2c1nc(=O)c1c(Cl)cccc12)CC,SMARCA2,"thermal stability, DSF",,100 µM,ΔTm,5.33 °C
Cc1ccc(C(CS(=O)(=O)c2ccccc2)=NNc2nc(C)c(N=Nc3cccc(C)c3)s2)cc1,BRAF V600E,"enzyme activity, inhibitor, ATP luminescence",,1 µM,inhibition,81%
CCC/C=C1\CCn2c1nc(=O)c1c(Cl)cccc12,SMARCA2,"thermal stability, DSF",,100 µM,ΔTm,4.61 °C
CCCOc1ccc(OC)c(F)c1C(=O)c1ccc(C(=O)N[C@@H]2CNC[C@H]2NC(=O)c2ccc3[nH]ncc3c2)cc1,"Muscle, skeletal receptor tyrosine-protein kinase (MUSK, Homo sapiens, UniProt O15146)","enzyme activity, inhibitor",,0.1 µM,remaining activity,65%
CC(=O)N[C@H]1CSSC[C@@H](C(=O)N[C@@H](Cc2c[nH]c3ccccc23)C(N)=O)NC(=O)[C@H](Cc2ccccc2)NC(=O)[C@H](CCCNC(=N)N)NC1=O,"Melanocortin receptor 3 (MC3R, Homo sapiens, UniProt P41968)","cAMP, agonist",HEK293,3 min,Emax,0%
CC(C)(C)c1nc(-c2cccc(NS(=O)(=O)c3c(F)cccc3F)c2F)c(-c2ccnc(N)n2)s1,BRAF V600E,"enzyme activity, inhibitor, ATP luminescence",,10 nM,inhibition,34%
Nc1ncnc2occ(-c3ccc(NC(=O)Nc4cc(C(F)(F)F)ccc4F)cc3)c12,NEK5,"cell-free assay, inhibitor",,20 µM,remaining signal,0.95%
Cc1ccc(C(=O)Nc2ccc(CN3CCN(C)CC3)c(C(F)(F)F)c2)cc1C#Cc1cnc2cccnn12,NEK5,"enzyme activity, inhibitor",,23.5 nM,remaining activity,97%
